Assay results from ChEMBL document CHEMBL1156308 (J Med Chem, 2010).

Columns and labels:
[1] = Biodistribution in mouse whole brain at 10 mg/kg, sc after 60 mins; type: ADME, organism-based; design: dose 10 mg/kg, route subcutaneous; details: read-out: Drug uptake
[2] = Biodistribution in mouse whole brain at 10 mg/kg, sc after 30 mins; type: ADME, organism-based; design: dose 10 mg/kg, route subcutaneous; details: read-out: Drug uptake
[3] = Plasma protein binding in baboon; type: ADME, cell-free; details: papio hamadryas, read-out: PPB (converted)
Summary of the method: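 [11C]-labelled drug was incubated 10 min at room temperature in pooled plasma from at least 4 baboons. Total radioactivity was counted, then the sample was ultrafiltered by centrifugation (10 min) and the filtrate counted. Result is expressed as % free fraction in plasma.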

[4] = Lipophilicity, log D of the compound; type: physicochemical; details: octanol/water
[5] = Biodistribution in iv dosed monkey brain after 6 hrs; type: ADME, organism-based, Macaca mulatta; details: rhesus monkey, read-out: Drug uptake
[6] = Biodistribution in human CSF at 108.7 mg, po after 1 hr; type: ADME, organism-based, Cerebrospinal fluid; details: read-out: Drug uptake
[7] = Biodistribution in human CSF at 8.5 mg/kg, po after 2 hrs; type: ADME, organism-based, Cerebrospinal fluid; design: dose 8.5 mg/kg, route oral; details: read-out: Drug uptake
[8] = Biodistribution in ip dosed cat brain; type: ADME, organism-based, Felis catus; details: in vivo

Structure (SMILES): NN[14C](=O)c1ccncc1
- concentration at 1 h [1]: 3200 ng/g
- concentration at 0.5 h [2]: 4400 ng/g

Structure (SMILES): NC(=O)c1cnccn1 [PYRAZINAMIDE]
- fraction unbound [3]: 0.0868
- logD [4]: -0.41

Structure (SMILES): CO[C@H]1/C=C/O[C@@]2(C)Oc3c(C)c(O)c4cc(c(/C=N/N5CCN([14CH3])CC5)c(O)c4c3C2=O)NC(=O)/C(C)=C\C=C\C(C)[C@H](O)[C@@H](C)[C@@H](O)[C@@H](C)[C@H](OC(C)=O)[C@@H]1C (some centres undefined)
- concentration at 6 h [5]: 870 ng/g

Structure (SMILES): NNC(=O)c1ccncc1 [ISONIAZID]
- fraction unbound [3]: 0.0537
- concentration at 1 h [6]: 310 ng/mL
- concentration at 2 h [7]: 1900 ng/mL
- Drug uptake [8]: 0.02 µg/g
